In ChEMBL document CHEMBL1129959, “Synthesis and antiproliferative and antiviral activity of carbohydrate-modified pyrrolo[2,3-d]pyridazin-7-one nucleosides” (J Med Chem, 1997):

Tested on: L1210
Assay: The in vitro cytotoxicity against L1210 cells was evaluated
Format: functional, cell-based
Conditions: Mus musculus
In short: (§1)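 L1210 cells were grown in static suspension in Fischer's medium with 10% heat-inactivated horse serum. Cells were counted at 0, 48 and 96 h across a range of compound concentrations. Growth rate is the ratio of control to treated population-doubling time; the 48–96 h rate was used if growth slowed. IC50 is the concentration giving 50% of control growth rate; highest concentration tested was 100 μM.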

**Q.** With `Nc1nnc(O)c2c1ccn2C1CCC(CO)O1` (stereo unspecified) as the molecule, how does the IC50 read?
**A.** > 100 µM

**Q.** For `Nc1n[nH]c(=O)c2c1c(Br)cn2[C@@H]1O[C@H](CO)[C@@H](O)[C@@H]1O`, which IC50 is on record?
**A.** 18 µM

**Q.** `Nc1nnc(O)c2c1ccn2[C@@H]1O[C@H](CO)[C@@H](O)[C@@H]1O` was tested. Which IC50 did it give?
**A.** 100 µM

**Q.** With `Nc1nnc(O)c2c1c(Br)cn2C1CCC(CO)O1` (stereo unspecified) as the molecule, how does the IC50 read?
**A.** 38 µM

**Q.** For `Nc1nnc(O)c2c1c(I)cn2C1O[C@H](CO)[C@@H](O)[C@H]1O` (stereo partly specified), which IC50 is on record?
**A.** 0.02 µM

Tested on: HFF
Assay: Cytotoxicity in HFF cells was estimated by the visual scoring of cells not affected by virus infection in the plaque reduction assay.
Conditions: Homo sapiens

**Q.** `Nc1nnc(O)c2c1ccn2C1CCC(CO)O1` (stereo unspecified) was tested. Which IC50 did it give?
**A.** > 100 µM

**Q.** `Nc1nnc(O)c2c1ccn2COC(CO)CO` was tested. Which IC50 did it give?
**A.** > 100 µM

**Q.** How did the IC50 turn out when `Nc1nnc(O)c2c1c(Br)cn2COC(CO)CO` was run?
**A.** > 100 µM

**Q.** With `Nc1nnc(O)c2c1ccn2[C@@H]1O[C@H](CO)[C@@H](O)[C@H]1O` as the molecule, how does the IC50 read?
**A.** > 100 µM

**Q.** How did the IC50 turn out when `Nc1n[nH]c(=O)c2c1c(Br)cn2[C@@H]1O[C@H](CO)[C@@H](O)[C@@H]1O` was run?
**A.** 32 µM

**Q.** `Nc1nnc(O)c2c1ccn2[C@@H]1O[C@H](CO)[C@@H](O)[C@@H]1O` was tested. Which IC50 did it give?
**A.** > 100 µM

**Q.** With `Nc1n[nH]c(=O)c2c1ccn2[C@H]1C[C@H](O)[C@@H](CO)O1` as the molecule, how does the IC50 read?
**A.** > 100 µM

**Q.** With `Nc1nnc(O)c2c1c(Br)cn2C1CCC(CO)O1` (stereo unspecified) as the molecule, how does the IC50 read?
**A.** 32 µM

Tested on: HFF
Assay: Antiviral activity was determined by the HCMV plaque assay using HFF cells
Format: functional, cell-based
Conditions: Homo sapiens
In short: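 HCMV Towne strain (plaque-purified isolate Po) on HFF monolayers grown in MEM with Earle's salts and 10% FBS. Inoculum held approximately 50 PFU. Compounds were dissolved in the overlay medium and plaques counted. IC50 came from linear regression of percent inhibition against log concentration. Ganciclovir was the positive control.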

**Q.** Which IC50 does the source give for `Nc1nnc(O)c2c1ccn2C1CCC(CO)O1` (stereo unspecified) here?
**A.** > 100 µM

**Q.** Which IC50 does the source give for `Nc1nnc(O)c2c1ccn2COC(CO)CO` here?
**A.** > 100 µM

**Q.** How did the IC50 turn out when `Nc1nnc(O)c2c1c(Br)cn2COC(CO)CO` was run?
**A.** > 100 µM

**Q.** How did the IC50 turn out when `Nc1n[nH]c(=O)c2c1c(Br)cn2[C@@H]1O[C@H](CO)[C@@H](O)[C@@H]1O` was run?
**A.** 2.7 µM

**Q.** Which IC50 does the source give for `Nc1nnc(O)c2c1ccn2[C@@H]1O[C@H](CO)[C@@H](O)[C@@H]1O` here?
**A.** > 100 µM

**Q.** For `Nc1n[nH]c(=O)c2c1c(Br)cn2[C@@H]1O[C@H](CO)[C@@H](O)[C@H]1O`, which IC50 is on record?
**A.** 0.1 µM

**Q.** With `Nc1n[nH]c(=O)c2c1ccn2[C@H]1C[C@H](O)[C@@H](CO)O1` as the molecule, how does the IC50 read?
**A.** > 100 µM

**Q.** For `Nc1nnc(O)c2c1c(Br)cn2C1CCC(CO)O1` (stereo unspecified), which IC50 is on record?
**A.** 12 µM

**Q.** For `Nc1nnc(O)c2c1c(I)cn2C1O[C@H](CO)[C@@H](O)[C@H]1O` (stereo partly specified), which IC50 is on record?
**A.** 0.4 µM

**Q.** `Nc1nnc(O)c2c1c(Cl)cn2C1O[C@H](CO)[C@@H](O)[C@H]1O` (stereo partly specified) was tested. Which IC50 did it give?
**A.** 0.2 µM

**Q.** For `Nc1nc2c(ncn2COC(CO)CO)c(=O)[nH]1` [GANCICLOVIR], which IC50 is on record?
**A.** 7.7 µM

Tested on: L1210
Assay: Cytotoxicity in L1210 cell culture(cell proliferation inhibited by 50%)
Format: functional, cell-based
Conditions: Mus musculus
In short: as §1

**Q.** For `Nc1nnc(O)c2c1c(Br)cn2COC(CO)CO`, which IC50 is on record?
**A.** > 100 µM

**Q.** For `Nc1n[nH]c(=O)c2c1ccn2[C@H]1C[C@H](O)[C@@H](CO)O1`, which IC50 is on record?
**A.** > 100 µM

Tested on: L1210
Assay: cytotoxicity in L1210 cell culture(cell proliferation inhibited by 50%)
Format: functional, cell-based
Conditions: Mus musculus
In short: as §1

**Q.** `Nc1nnc(O)c2c1ccn2COC(CO)CO` was tested. Which IC50 did it give?
**A.** > 100 µM

Tested on: KB
Assay: Antiviral activity was estimated by HSV-1 ELISA method
Format: functional, cell-based
Conditions: Homo sapiens
In short: (§2)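 HSV-1 S-148 strain was assayed by enzyme immunoassay (ELISA) in quadruplicate wells. The reported value is the average IC50, taken from linear regression of percent inhibition against log drug concentration. Acyclovir served as the positive control, and sets were rejected if it deviated more than 1.5 standard deviations from its mean.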

**Q.** For `Nc1nnc(O)c2c1c(Br)cn2COC(CO)CO`, which IC50 is on record?
**A.** > 100 µM

Tested on: KB
Assay: Cytotoxicity in KB cells.
Format: functional, cell-based
Conditions: Homo sapiens
In short: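 KB cells grown in MEM with Hank's salts and 5% FBS. Growth was measured spectrophotometrically by crystal violet staining 2 days after drug treatment, in quadruplicate wells. IC50 was taken from linear regression of percent inhibition against log concentration. 2-Acetylpyridine thiosemicarbazone was the positive control.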

**Q.** `Nc1nnc(O)c2c1ccn2C1CCC(CO)O1` (stereo unspecified) was tested. Which IC50 did it give?
**A.** > 100 µM

**Q.** How did the IC50 turn out when `Nc1nnc(O)c2c1ccn2COC(CO)CO` was run?
**A.** > 100 µM

**Q.** How did the IC50 turn out when `Nc1nnc(O)c2c1c(Br)cn2COC(CO)CO` was run?
**A.** > 100 µM

**Q.** Which IC50 does the source give for `Nc1n[nH]c(=O)c2c1c(Br)cn2[C@@H]1O[C@H](CO)[C@@H](O)[C@@H]1O` here?
**A.** 15 µM

**Q.** For `Nc1n[nH]c(=O)c2c1ccn2[C@H]1C[C@H](O)[C@@H](CO)O1`, which IC50 is on record?
**A.** > 100 µM

**Q.** For `Nc1nnc(O)c2c1c(Br)cn2C1CCC(CO)O1` (stereo unspecified), which IC50 is on record?
**A.** 10 µM

Tested on: KB
Assay: Antiviral activity was estimated by HSV-1 ELISA method (data of single experiment)
Format: functional, cell-based
Conditions: Homo sapiens
In short: as §2

**Q.** How did the IC50 turn out when `Nc1nnc(O)c2c1ccn2COC(CO)CO` was run?
**A.** > 100 µM

**Q.** `Nc1nc2c(ncn2COC(CO)CO)c(=O)[nH]1` [GANCICLOVIR] was tested. Which IC50 did it give?
**A.** 3.5 µM

Tested on: HFF
Assay: Antiviral activity was estimated by the HCMV yield reduction experiments.
Format: functional
Conditions: Homo sapiens
In short: (§3)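 HCMV Towne strain yield reduction assay. Results are given as IC90, derived by linear regression of percent inhibition against log drug concentration. Ganciclovir was the positive control.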

**Q.** `Nc1n[nH]c(=O)c2c1c(Br)cn2[C@@H]1O[C@H](CO)[C@@H](O)[C@@H]1O` was tested. Which IC90 did it give?
**A.** 6.3 µM

**Q.** `Nc1n[nH]c(=O)c2c1c(Br)cn2[C@@H]1O[C@H](CO)[C@@H](O)[C@H]1O` was tested. Which IC90 did it give?
**A.** 0.04 µM

**Q.** How did the IC90 turn out when `Nc1nnc(O)c2c1c(Br)cn2C1CCC(CO)O1` (stereo unspecified) was run?
**A.** 10 µM

**Q.** Which IC90 does the source give for `Nc1nnc(O)c2c1c(I)cn2C1O[C@H](CO)[C@@H](O)[C@H]1O` (stereo partly specified) here?
**A.** 0.02 µM

**Q.** `Nc1nnc(O)c2c1c(Cl)cn2C1O[C@H](CO)[C@@H](O)[C@H]1O` (stereo partly specified) was tested. Which IC90 did it give?
**A.** 0.7 µM

Tested on: KB
Assay: Antiviral activity was estimated by HSV-1 ELISA method.
Format: functional, cell-based
Conditions: Homo sapiens
In short: as §2

**Q.** Which IC50 does the source give for `Nc1nnc(O)c2c1ccn2C1CCC(CO)O1` (stereo unspecified) here?
**A.** > 100 µM

**Q.** Which IC50 does the source give for `Nc1nnc(O)c2c1ccn2[C@@H]1O[C@H](CO)[C@@H](O)[C@H]1O` here?
**A.** 90 µM

**Q.** For `Nc1n[nH]c(=O)c2c1c(Br)cn2[C@@H]1O[C@H](CO)[C@@H](O)[C@@H]1O`, which IC50 is on record?
**A.** 20 µM

**Q.** How did the IC50 turn out when `Nc1nnc(O)c2c1ccn2[C@@H]1O[C@H](CO)[C@@H](O)[C@@H]1O` was run?
**A.** 90 µM

**Q.** With `Nc1n[nH]c(=O)c2c1c(Br)cn2[C@@H]1O[C@H](CO)[C@@H](O)[C@H]1O` as the molecule, how does the IC50 read?
**A.** 2 µM

**Q.** `Nc1n[nH]c(=O)c2c1ccn2[C@H]1C[C@H](O)[C@@H](CO)O1` was tested. Which IC50 did it give?
**A.** 128 µM

**Q.** `Nc1nnc(O)c2c1c(Br)cn2C1CCC(CO)O1` (stereo unspecified) was tested. Which IC50 did it give?
**A.** 27 µM

**Q.** Which IC50 does the source give for `Nc1nnc(O)c2c1c(I)cn2C1O[C@H](CO)[C@@H](O)[C@H]1O` (stereo partly specified) here?
**A.** 4.5 µM

**Q.** With `Nc1nnc(O)c2c1c(Cl)cn2C1O[C@H](CO)[C@@H](O)[C@H]1O` (stereo partly specified) as the molecule, how does the IC50 read?
**A.** 6.8 µM

Tested on: HFF
Assay: Antiviral activity was estimated by the HCMV yield reduction experiments
Format: functional
Conditions: Homo sapiens
In short: as §3

**Q.** Which IC90 does the source give for `Nc1nc2c(ncn2COC(CO)CO)c(=O)[nH]1` [GANCICLOVIR] here?
**A.** 1.8 µM
